Assay results from ChEMBL document CHEMBL1133105, “Antimalarial, antitrypanosomal, and antileishmanial activities and cytotoxicity of bis(9-amino-6-chloro-2-methoxyacridines): influence of the linker” (J Med Chem, 2000).

What was measured:
[1] = test system: Leishmania infantum; test: Percentage of activity against Leishmania infantum at 6.25 uM; Toxic upon mouse primary peritoneal macrophages; assay type: functional, organism-based
In short: (§1)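 Starch-stimulated mouse peritoneal macrophages, 30 000/well, infected after 24 h with spleen-derived L. infantum amastigotes (10:1) together with 2-fold drug dilutions (12.5–1.56 µM). Incubated 7 days at 37 °C, 5% CO2. Wright-stained slides scored microscopically as % reduction of total parasite load or of infected macrophages. Uninfected treated cultures judged microscopically for macrophage toxicity.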

[2] = test system: Leishmania infantum; test: Percentage of activity against Leishmania infantum at 1.56 uM; assay type: functional; in short: as §1
[3] = test system: Leishmania infantum; test: Percentage of activity against Leishmania infantum at 12.5 uM Concentration; Toxic upon mouse primary peritoneal macrophages; assay type: functional, organism-based; in short: as §1
[4] = test system: Leishmania infantum; test: Percentage of activity against Leishmania infantum at 3.13 uM; assay type: functional; in short: as §1
[5] = test system: MRC5; test: Cytotoxicity on MRC-5 cells at 12.5 uM; assay type: functional; details: Homo sapiens
In short: (§2)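 MRC-5 human diploid embryonic lung cells seeded at 5 000/well, washed after 24 h, then given 2-fold drug dilutions (25, 12.5, 6.25, 3.13 µM) in RPMI + 5% FCS, final DMSO below 0.5%. Incubated 7 days at 37 °C, 5% CO2. MTT colorimetric read-out, scored as % reduction of absorbance at 540 nm versus untreated controls.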

[6] = test system: MRC5; test: Cytotoxicity on MRC-5 cells at 25 uM; assay type: functional; details: Homo sapiens; in short: as §2
[7] = test system: MRC5; test: Cytotoxicity on MRC-5 cells at 3.13 uM; assay type: functional; details: Homo sapiens; in short: as §2
[8] = test system: MRC5; test: Cytotoxicity on MRC-5 cells at 6.25 uM; assay type: functional; details: Homo sapiens; in short: as §2
[9] = test system: Plasmodium falciparum; test: Parasite growth inhibition against Plasmodium falciparum W2; assay type: functional, organism-based
In short: (§3)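 Asynchronous cultures of each strain on human erythrocytes (0.5% parasitemia, 1% final hematocrit) were exposed to serially diluted drug for 24 h at 37 °C. Then 0.5 µCi [3H]hypoxanthine per well was added for 24 h. Incorporation was compared with a drug-free control on the same plate. IC50 was taken from the concentration-response curve as the mean of several independent experiments. DMSO was at most 0.1%.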

[10] = test system: Plasmodium falciparum; test: Parasite growth inhibition against Plasmodium falciparum F32A; assay type: functional, organism-based; in short: as §3
[11] = test system: Plasmodium falciparum; test: Parasite growth inhibition against Plasmodium falciparum FCM29; assay type: functional, organism-based; in short: as §3
[12] = test system: Plasmodium falciparum; test: Parasite growth inhibition against Plasmodium falciparum FCR3; assay type: functional, organism-based; in short: as §3
[13] = test system: Plasmodium falciparum; test: In vitro sensitivity for Plasmodium falciparum FcB1R; assay type: functional, organism-based
In short: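 Asynchronous P. falciparum cultures in human erythrocytes (0.5% parasitemia, 1% haematocrit) exposed to serially diluted drug for 24 h at 37 °C. [3H]hypoxanthine (0.5 µCi/well) then added for a further 24 h. Uptake compared with drug-free controls on the same plate. IC50 taken from the concentration–response curve, averaged over independent experiments. DMSO ≤0.1%.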

[14] = test system: Plasmodium falciparum; test: Parasite growth inhibition against Plasmodium falciparum GP1; assay type: functional, organism-based; in short: as §3
[15] = test system: Plasmodium falciparum; test: Parasite growth inhibition against Plasmodium falciparum K1; assay type: functional, organism-based; in short: as §3
[16] = test system: Trypanosoma cruzi; test: Percentage of activity against Trypanosoma cruzi at 1.56 uM; assay type: functional
In short: (§4)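 Mouse peritoneal macrophages, 30 000/well, infected after 24 h with about 100 000 T. cruzi trypomastigotes per well plus 2-fold drug dilutions (12.5–1.56 µM). Incubated 4 days at 37 °C, 5% CO2. Methanol-fixed, Giemsa-stained and scored microscopically as % reduction of total parasite load (free trypomastigotes plus intracellular amastigotes) versus untreated controls.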

[17] = test system: Trypanosoma cruzi; test: Percentage of activity against Trypanosoma cruzi at 12.5 uM; Toxic upon mouse primary peritoneal macrophages; assay type: functional, organism-based; in short: as §4
[18] = test system: Trypanosoma cruzi; test: Percentage of activity against Trypanosoma cruzi at 3.13 uM; assay type: functional; in short: as §4
[19] = test system: Trypanosoma cruzi; test: In Vitro evaluation for the percentage of activity towards Trypanosoma cruzi at 6.25 uM Concentration; Toxic upon mouse primary peritoneal macrophages; assay type: functional, organism-based; in short: as §4
[20] = test system: Trypanosoma brucei; test: Percentage of activity against Trypanosoma brucei at 6.25 uM; assay type: functional
In short: (§5)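 Bloodstream-form T. brucei in HMI-9 medium, 10 000 parasites/well, exposed to 12.5, 6.25, 3.13 and 1.56 µM drug for 4 days. Read-out is % inhibition of parasite multiplication. Macrophage toxicity judged on mouse primary peritoneal macrophages.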

[21] = test system: Trypanosoma brucei; test: Percentage of activity against Trypanosoma brucei at 1.56 uM; assay type: functional; in short: as §5
[22] = test system: Trypanosoma brucei; test: Percentage of activity against Trypanosoma brucei at 3.13 uM; assay type: functional; in short: as §5
[23] = test system: Plasmodium falciparum; test: Growth inhibition of chloroquine-sensitive Plasmodium falciparum 3D7
[24] = test system: Leishmania infantum; test: Percentage of activity against Leishmania infantum 6.25 uM; assay type: functional; in short: as §1
[25] = test system: Trypanosoma cruzi; test: Percentage of activity against Trypanosoma cruzi at 6.25 uM Concentration; assay type: functional; in short: as §4
[26] = test system: Trypanosoma brucei; test: Percentage of activity against Trypanosoma brucei at 12.5 uM; assay type: functional; in short: as §5
[27] = test system: Leishmania infantum; test: In Vitro evaluation for the percentage of activity towards Leishmania infantum at 3.13 uM Concentration; Toxic upon mouse primary peritoneal macrophages; assay type: functional, organism-based; in short: as §1
[28] = test system: Leishmania infantum; test: In Vitro evaluation for the percentage of activity towards Leishmania infantum at 1.56 uM Concentration; Toxic upon mouse primary peritoneal macrophages; assay type: functional, organism-based; in short: as §1
[29] = test system: Trypanosoma cruzi; test: In Vitro evaluation for the percentage of activity towards Trypanosoma cruzi at 3.13 uM Concentration; Toxic upon mouse primary peritoneal macrophages; assay type: functional, organism-based; in short: as §4

SMILES	Cytotoxicity [1]	Antileishmanial activity (% reduction of parasite load) [2] [%]	Cytotoxicity [3]	Percent antileishmanial activity (reduction of parasite load) [4] [%]	cytotoxicity at 12.5 µM [5] [%]	cytotoxicity at 25 µM [6] [%]	cytotoxicity at 3.13 µM [7] [%]	cytotoxicity at 6.25 µM [8] [%]	IC50 [9] [nM]	IC50 [10] [nM]	IC50 [11] [nM]	IC50 [13] [nM]	IC50 [14] [nM]	IC50 [15] [nM]	Parasite load reduction [16] [%]	Cytotoxicity [17]	Reduction of T. cruzi parasite load [18] [%]	Inhibition of parasite multiplication [20] [%]	Percent inhibition of parasite multiplication [21] [%]	Parasite growth inhibition [22] [%]	other results
COc1ccc2nc3cc(Cl)ccc3c(NCCCN(CCCNc3c4ccc(Cl)cc4nc4ccc(OC)cc34)C(=O)[C@@H](C)NC(=O)OC(C)(C)C)c2c1	Toxic	95	Toxic	99	84	100	81	84	18	89	11	33	66	23	60	Toxic	95	100	100	100	IC50 [12]: 32 nM; Cytotoxicity [19]: Toxic; IC50 [23]: 57 nM
COc1ccc2nc3cc(Cl)ccc3c(NCCCN(CCCNc3c4ccc(Cl)cc4nc4ccc(OC)cc34)C(=O)C(C)NC(=O)OC(C)(C)C)c2c1 (stereo not given)	–	40	Toxic	60	100	100	0	100	10	66	11	31	35	12	0	Toxic	40	100	100	100	Antileishmanial activity (% reduction of parasite load) [24]: 95%; Reduction of T. cruzi parasite load [25]: 90%; Inhibition of parasite multiplication [26]: 100%; IC50 [23]: 22 nM
COc1ccc2nc3cc(Cl)ccc3c(NCCCN(CCCNc3c4ccc(Cl)cc4nc4ccc(OC)cc34)C(=O)C(NC(=O)OC(C)(C)C)C(C)C)c2c1 (stereo not given)	Toxic	95	Toxic	99	59	60	43	54	40	57	16	25	83	36	70	Toxic	90	100	100	100	IC50 [12]: 22 nM; Cytotoxicity [19]: Toxic; IC50 [23]: 49 nM
COc1ccc2nc3cc(Cl)ccc3c(NCCCN(CCCNc3c4ccc(Cl)cc4nc4ccc(OC)cc34)C(=O)CCN3CCN(C)CC3)c2c1	Toxic	–	Toxic	–	74	80	40	57	–	–	–	62	–	–	0	Toxic	–	100	100	100	Cytotoxicity [27]: Toxic; Cytotoxicity [28]: Toxic; Cytotoxicity [29]: Toxic; Cytotoxicity [19]: Toxic
